These results are taken from PubChem BioAssay.

SMILES strings stand for the structures. The source made the active and inactive calls.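 The calls were made as follows, unless noted: active = NADPH fluorescence slope more negative than the mean of all samples by about 3 SD, 99.7% confidence; inactive = the rest.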

Experiment [1] in a line: inhibitors of TNFa-induced NFkB p65 translocation, primary screen, imaging, HUVEC, MLSMR starter and 10KST1 sets (AID 438;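 active = inhibition above 20% together with a positive visual image hit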;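 also: compound added about 3h40 before a 20 min TNFalpha stimulation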;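 as to inhibition: signal is the nuclear over cytoplasmic p65 intensity ratio per well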). To be noted: HUVEC TNFa-induced p65 nuclear translocation; cell count: measured here: nuclei count (cytotoxicity indicator), at 2.08 µM; inhibition: at 2 µM, stronger effect = higher value, 0% TNFa-plus-vehicle, 100% no-TNFa wells.
The nature of experiment [2]: endothelial E-selectin expression blockers – imaging, HUVEC, immunofluorescence, MLSMR starter and 10KST1 sets, primary screen (AID 487;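 active = visually confirmed hit in the image check and inhibition above 20%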;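 as to inhibition: signal is fraction of cell area covered by stained E-selectin grains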;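 as to nuclei count: 100% = median nuclei count of all wells on the same plate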). To be noted: HUVEC TNFalpha-induced E-selectin immunofluorescence imaging, at 2 µM; inhibition: stronger effect = higher value; nuclei count: measured here: cell number, toxicity.
Experiment [3] can be described thus: Primary imaging screen for DUSP6 inhibitors that restore phospho-Erk in transfected HeLa cells, chemical complementation (AID 609;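 active = compounds giving at least 50% inhibition in the cell-based MKP-3 phosphatase rescue imaging test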;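 as to inhibition: phospho-Erk level distribution per well compared with pooled transfected vehicle control wells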). As to conditions: HeLa MKP-3 transfected, phospho-Erk imaging KS statistic, at 10 µM, cells stimulated with TPA for 15 min.
The target in experiment [4] is Dual specificity protein phosphatase 6 (Homo sapiens) (UniProt Q16828). The description is as above. As to conditions: HeLa MKP-3 transfected, phospho-Erk imaging KS statistic; at 10 µM; stronger effect = higher value; cells stimulated with TPA for 15 min.
Sequence of Dual specificity protein phosphatase 6 (Homo sapiens) (Q16828 whole entry, looked up): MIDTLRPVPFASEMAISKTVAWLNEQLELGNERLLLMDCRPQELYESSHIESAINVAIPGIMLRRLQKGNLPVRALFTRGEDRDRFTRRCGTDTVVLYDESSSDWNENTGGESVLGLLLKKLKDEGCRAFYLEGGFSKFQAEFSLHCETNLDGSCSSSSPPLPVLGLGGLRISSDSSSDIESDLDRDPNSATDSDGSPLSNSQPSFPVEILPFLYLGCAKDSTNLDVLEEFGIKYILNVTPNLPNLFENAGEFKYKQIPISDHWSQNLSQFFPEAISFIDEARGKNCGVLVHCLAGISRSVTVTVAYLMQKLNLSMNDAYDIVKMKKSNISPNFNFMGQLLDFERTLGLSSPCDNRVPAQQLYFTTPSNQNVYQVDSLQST
Experiment [5] has as its target Voltage-gated potassium channel subunit beta-2 (Rattus norvegicus) (UniProt P62483). As to the kind of experiment: inhibitors of rat Kvbeta2 reductase activity – biochemical, NADPH fluorescence, primary screen (AID 622;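 active = fluorescence slope higher than the sample average by over 3 SD, cut at about -0.22 in these data, passing the limit was not always enough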;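 also: slope of raw intensity against log time taken from 70 to 1610 s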). To be noted: recombinant KvBeta, 4-cyanobenzaldehyde reduction, at 10 µM, stronger effect = higher value.
For experiment [6] the target is unchanged. The experiment in a line: enhancers of rat Kvbeta2 NADPH turnover – biochemical, NADPH fluorescence, primary screen (AID 623).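 Also: fluorescence intensity change per second fitted from 20 to 320 s.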 To be noted: Recombinant KvBeta, NADPH fluorescence decrease slope, 10 min; at 10 µM; stronger effect = lower value.
Experiment [7] addresses Alpha-2C adrenergic receptor (Homo sapiens) (UniProt P18825). As to the kind of experiment: compounds altering alpha2C-coupled GIRK flux – cell-based, HEK293 alpha2C/GIRK1/2, thallium flux, primary screen (AID 624;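 active = fluorescence slope after compound addition differing from the mean of all screened samples at 99.7% confidence, in either direction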;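 also: slope of fluorescence ratio to pre-addition baseline per second over 15 to 24 s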). To be noted: thallium flux BTC fluorescence, at 10 µM, actives lie on both sides.
Experiment [8] is described as follows: inhibitors of larval lipid processing in zebrafish, primary screen, whole organism, PED6 fluorescence, gall bladder and intestine (AID 686;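 active = a full or partial loss of lipid-probe fluorescence in the fish gall bladder, intestine or both, judged by eye; inactive = no fluorescence loss, or compound toxic to the fish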;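 also: signal comes from phospholipase A2 cleavage of quenched PED6 carried via bile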). As to conditions: Zebrafish larvae PED6 lipid processing, fluorescence scoring; screened at 20 µM (by protocol). The gist of the method: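 Doses: 20 µM single dose. Test system: live zebrafish larvae aged 5-7 days, whole organism. Quantity: five larvae per well. Measured by: By-eye fluorescence microscopy. Reagent: ingested quenched lipid PED6 at 100 nM. Read-out: visual per-well fluorescence inhibition score. Times: overnight exposure of larvae to compound plus PED6.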

The nature of experiment [9]: loss of swimming-algae plug formation – whole organism, Chlamydomonas reinhardtii, WT vs cilia-less mutant, absorbance, 96-well, primary screen (AID 463189;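 active = inhibition at or above 50% relative to wild type and mutant plate controls; inactive = inhibition below 50%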;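 also: 0% = wild type cc124 cells in DMSO and 100% = ciliumless bld1 mutant cells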). As to conditions: Chlamydomonas reinhardtii gravitaxis, OD600 absorbance, 2 days; at 10 µM; stronger effect = higher value.
[10] abbreviates: measured here: cell density z-score.
Setting [11] is: measured here: nuclear c-Myc green intensity z-score.
[12] abbreviates: measured here: nuclear pErk red intensity z-score, stronger effect = higher value.

A word on the inhibition: it is the change of the read-out against control, counted positive when it falls.

Sequence of Voltage-gated potassium channel subunit beta-2 (Rattus norvegicus) (P62483 whole entry, looked up): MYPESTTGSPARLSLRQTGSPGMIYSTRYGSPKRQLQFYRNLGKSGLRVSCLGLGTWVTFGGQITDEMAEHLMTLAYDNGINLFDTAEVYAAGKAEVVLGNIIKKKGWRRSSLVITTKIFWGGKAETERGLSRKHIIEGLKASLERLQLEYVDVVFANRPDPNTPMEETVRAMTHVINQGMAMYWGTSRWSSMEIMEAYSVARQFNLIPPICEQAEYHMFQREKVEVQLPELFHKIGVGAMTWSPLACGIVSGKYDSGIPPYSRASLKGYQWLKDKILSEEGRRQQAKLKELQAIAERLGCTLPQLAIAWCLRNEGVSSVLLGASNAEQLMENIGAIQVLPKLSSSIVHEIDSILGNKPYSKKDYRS
Sequence of Alpha-2C adrenergic receptor (Homo sapiens) (P18825 whole entry, looked up): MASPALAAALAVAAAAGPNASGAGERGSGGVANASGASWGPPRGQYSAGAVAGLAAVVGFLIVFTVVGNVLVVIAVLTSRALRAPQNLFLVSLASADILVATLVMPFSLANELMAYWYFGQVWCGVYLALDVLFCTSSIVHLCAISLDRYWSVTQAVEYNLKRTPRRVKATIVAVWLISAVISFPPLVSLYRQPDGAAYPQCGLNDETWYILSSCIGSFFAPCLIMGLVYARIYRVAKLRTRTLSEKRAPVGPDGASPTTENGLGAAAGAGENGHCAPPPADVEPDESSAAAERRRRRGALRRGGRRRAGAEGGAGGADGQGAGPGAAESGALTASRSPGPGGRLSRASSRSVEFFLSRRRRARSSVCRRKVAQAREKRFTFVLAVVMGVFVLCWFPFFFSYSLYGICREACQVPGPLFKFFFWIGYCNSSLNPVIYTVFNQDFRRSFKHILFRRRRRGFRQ

In the case of `C=CCOC(=O)C(C#N)c1nc2ccccc2nc1N1CCN(c2ccccc2OCC)CC1` (stereo unspecified), the cell count in [1] amounted to 543. For the same molecule, the inhibition is -30.2% (inactive) in experiment [1], -94.9% (inactive) in experiment [2], -11.5% (inactive) in experiment [4] and -7.78% (inactive) in experiment [9]. This molecule came in with a nuclei count in [2] of 165%. Also, the z-score in [3] (setting [10]) is -0.552; in [3] (setting [11]), -0.297; in [3] (setting [12]), 0.325. Also, in [5], the fluorescence slope was -0.494 (inactive). Moreover, the NADPH fluorescence slope in experiment [6] was -3.6e-05 (inactive). In addition, the slope in experiment [7] is 0.00373 (inactive). In addition, the molecule was called inactive in experiment [8].

On to `CC1(C)Cc2c(sc3ncn4nnnc4c23)CO1`, for which the cell count in [1] came out at 685. In addition, the inhibition was -0.9% (inactive) in experiment [1], -182% (inactive) in [2], 13.2% (inactive) in [4] and 9.27% (inactive) in [9]. Also, the nuclei count in [2] came to 180%. Besides, the values for the z-score in [3] (setting [10]), in [3] (setting [11]) and in experiment [3] (setting [12]) were 1.78, -1.07 and 0.925, respectively. The fluorescence slope in experiment [5] is -0.522 (inactive). In addition, the NADPH fluorescence slope in experiment [6] was -3.9e-05 (inactive). Further, in experiment [7], the slope was 0.00539 (inactive). In addition, in experiment [8], the molecule was classed as inactive.

As to `COC(=O)c1cc(OC)c(OC)cc1N`, in [1], the cell count worked out at 358. The inhibition in experiment [1] is -11.5% (inactive); in experiment [2] it was 9.3% (inactive); in experiment [4], -12.3% (inactive); in [9], -2.54% (inactive). The nuclei count in experiment [2] came to 135%. In addition, the z-score in [3] (setting [10]) came out at 0.282; in experiment [3] (setting [11]), 0.254; in [3] (setting [12]), 0.0446. Further, the fluorescence slope in experiment [5] was -0.385 (inactive). The NADPH fluorescence slope in experiment [6] is -0.000132 (inactive). The slope in experiment [7] is 0.00592 (inactive). Moreover, in experiment [8], the result was inactive.

For `C=CCNC(=O)C(C#N)c1nc2ccccc2nc1N1CCCCCC1` (stereo unspecified), the cell count in experiment [1] was 537. For the same molecule, the inhibition is -1.4% (inactive) in experiment [1], -190% (inactive) in [2], 15% (inactive) in experiment [4] and 10.7% (inactive) in experiment [9]. Besides, in experiment [2], the nuclei count was 178%. Also, the z-score in [3] (setting [10]) was -1.46; in experiment [3] (setting [11]) it was 1.13; in experiment [3] (setting [12]), 1.59. In [5], the fluorescence slope is -0.302 (inactive). Besides, the NADPH fluorescence slope in [6] is -1.1e-05 (inactive). Besides, the slope in experiment [7] was -0.000734 (inactive). Also, the call in experiment [8] was inactive.

As for `CN1C(=O)NC(NC(=O)c2ccco2)(C(F)(F)F)C1=O` (stereo unspecified), the cell count in experiment [1] is 489. Moreover, the inhibition in experiment [1] was -3.4% (inactive); in [2], -78% (inactive); in [4] it was 3.5% (inactive); in experiment [9], -10.1% (inactive). Besides, the nuclei count in experiment [2] worked out at 116%. Further, the results for the z-score in experiment [3] (setting [10]), in [3] (setting [11]) and in [3] (setting [12]) were -0.0785, -0.489 and 0.527, respectively. The fluorescence slope in [5] was -0.504 (inactive). The NADPH fluorescence slope in experiment [6] was -6e-05 (inactive). Moreover, the slope in experiment [7] is 0.00753 (inactive). In experiment [8], the result was inactive.

`Cc1ccnc(N2CCN(c3cc(C)c(C#N)c4nc5ccccc5n34)CC2)c1`: in experiment [1], the cell count turned out to be 572. For the same molecule, the inhibition is 7.2% (inactive) in [1], -151% (inactive) in experiment [2], 13.9% (inactive) in [4] and -4.75% (inactive) in [9]. For the same molecule, the nuclei count in [2] came to 125%. The z-score in [3] (setting [10]) was 0.222; in experiment [3] (setting [11]), 0.0486; in experiment [3] (setting [12]) it was -0.157. Moreover, in experiment [5], the fluorescence slope was -0.408 (inactive). Further, in experiment [6], the NADPH fluorescence slope was -8.8e-06 (inactive). Moreover, the slope in experiment [7] was 0.00554 (inactive). Also, the molecule was called inactive in experiment [8].

Take `COc1ccc(C2C(C#N)=C(N)SC(N)=C2C#N)cc1OC`: the cell count in experiment [1] turned out to be 280. Besides, the inhibition in experiment [1] is -16.8% (inactive); in experiment [2], -21.6% (inactive); in experiment [4] it was -10.5% (inactive); in experiment [9], -3.02% (inactive). Besides, in [2], the nuclei count was found to be 85.8%. Besides, the figures for the z-score in experiment [3] (setting [10]), in experiment [3] (setting [11]) and in experiment [3] (setting [12]) were 0.114, 1.01 and -1.06, respectively. The fluorescence slope in experiment [5] was -0.401 (inactive). Also, the NADPH fluorescence slope in experiment [6] was -5.5e-05 (inactive). Further, in [7], the slope is 0.00592 (inactive). The call in experiment [8] was inactive.
